What follows are compounds tested against Human immunodeficiency virus type 1 protease (Human immunodeficiency virus 1, UniProt Q72874) (assay: HIV-1 protease inhibition.).
Outline: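 Affinity-purified HIV-1 protease (1.5 nM final) with 40 µM peptide substrate His-Lys-Ala-Arg-Val-Leu-(p-NO2-Phe)-Glu-Ala-Nle-Ser-NH2 and 1.0% DMSO. Buffer: 80 mM MES, 160 mM NaCl, 1.0 mM DTT, 1.0 mM EDTA, 0.1% PEG 8000, pH 6.2. Incubated 60 min at 37 °C, then quenched with TFA (2% final). Products separated by reverse-phase HPLC and read at 220 nm. Percent control derived from % conversion with vs without inhibitor; IC50 then determined.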

IC50 [nM]	SMILES
1.3	Cc1cc(SC2C(=O)CC(CCc3cscn3)(C(C)C)OC2=O)c(C(C)(C)C)cc1CO (centres undefined) [3-(2-tert-Butyl-4-hydroxymethyl-5-methyl-phenylsulfanyl)-4-hydroxy-6-isopropyl-6-(2-thiazol-4-yl-ethyl)-5,6-dihydro-pyran-2-one]
14	Cc1cc(SC2C(=O)CC(CCc3nc(C(C)C)cs3)(C(C)C)OC2=O)c(C(C)(C)C)cc1CO (centres undefined) [3-(2-tert-Butyl-4-hydroxymethyl-5-methyl-phenylsulfanyl)-4-hydroxy-6-isopropyl-6-[2-(4-isopropyl-thiazol-2-yl)-ethyl]-5,6-dihydro-pyran-2-one]
14	Cc1cc(SC2C(=O)CC(CCc3ccsc3CO)(C(C)C)OC2=O)c(C(C)(C)C)cc1CO (centres undefined) [3-(2-tert-Butyl-4-hydroxymethyl-5-methyl-phenylsulfanyl)-4-hydroxy-6-[2-(2-hydroxymethyl-thiophen-3-yl)-ethyl]-6-isopropyl-5,6-dihydro-pyran-2-one]
1.3	Cc1cc(SC2C(=O)CC(CCc3ncsc3C)(C(C)C)OC2=O)c(C(C)(C)C)cc1CO (centres undefined) [3-(2-tert-Butyl-4-hydroxymethyl-5-methyl-phenylsulfanyl)-4-hydroxy-6-isopropyl-6-[2-(5-methyl-thiazol-4-yl)-ethyl]-5,6-dihydro-pyran-2-one]

Source: BindingDB's records for doi:10.1021/jm0003844 (Pfizer, 2001)
